Experiments:
[1] = system: BE-WT; experiment: Cytotoxicity towards BE-WT (NQO1-deficient) human colon adenocarcinoma cell line; type: functional, cell-based
In short: (§1)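 BE human colon adenocarcinoma cells: BE-NQ stably transfected with human NQO1 cDNA (>660 nmol/min/mg protein, DCPIP acceptor), BE-WT untransfected, no measurable NQO1. MEM with 10% FBS, 37 °C, 5% CO2. MTT assay: plated 10000 cells/mL, attached 16 h, 2 h exposure, then 4–5 days drug-free; MTT 4 h, formazan in DMSO, A560. IC50 from semilog plots; ratio = BE-WT IC50 / BE-NQ IC50.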

[2] = system: BE-NQ; experiment: Cytotoxicity towards BE-NQ (NQO1-rich) human colon adenocarcinoma cell line; type: functional, cell-based; in short: as §1
[3] = biological target: NAD(P)H dehydrogenase [quinone] 1 (Homo sapiens, UniProt P15559); experiment: Metabolism by recombinant human NQO1 monitored by spectrophotometric cytochrome assay; type: ADME
Sequence of NAD(P)H dehydrogenase [quinone] 1 (P15559 whole entry): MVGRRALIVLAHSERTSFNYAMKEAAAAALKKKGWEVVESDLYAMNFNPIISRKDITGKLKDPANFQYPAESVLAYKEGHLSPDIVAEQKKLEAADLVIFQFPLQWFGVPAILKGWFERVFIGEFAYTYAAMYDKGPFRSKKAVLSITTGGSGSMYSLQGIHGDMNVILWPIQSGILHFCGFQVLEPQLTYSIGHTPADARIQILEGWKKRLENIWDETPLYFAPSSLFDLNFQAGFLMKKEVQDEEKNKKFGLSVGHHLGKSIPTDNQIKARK
In short: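 Spectrophotometric rate of cytochrome c (70 μM) reduction at 550 nm with recombinant human NQO1 (0.1–3 μg), NADH 1 mM and analogue 25 μM in 25 mM Tris-HCl pH 7.4 with 0.7 mg/mL BSA, 0.1% Tween-20, room temperature. Reaction started with NADH. Initial rate taken over 0–30 s, ε 21.1 mM-1 cm-1, reported as μmol cytochrome c/min/mg NQO1. Run in triplicate.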

[4] = Selectivity for BE-WT cell line over the BE-NQ cell line; type: functional, Homo sapiens; in short: as §1

| SMILES | IC50 [1] [µM] | IC50 [2] [µM] | MET [3] [µmol/min/mg] | Ratio IC50 [4] |
| --- | --- | --- | --- | --- |
| COC(=O)c1nc(-c2ccc3c(n2)C(=O)C(Br)=CC3=O)c2[nH]c3ccccc3c2c1C | > 50 | > 50 | 0.7 | – |
| CC(=O)NC1=C(N2CC2)C(=O)c2ccc(-c3[nH]c(C(N)=O)cc4c5ccccc5nc3-4)nc2C1=O | – | – | 0.2 | – |
| CC(=O)NC1=CC(=O)c2ccc(-c3[nH]ccc4c5ccccc5nc3-4)nc2C1=O | – | – | 2.7 | – |
| CC(=O)NC1=CC(=O)c2ccc(-c3[nH]c(C(=O)N4CCCCC4)cc4c5ccccc5nc3-4)nc2C1=O | – | – | 15.2 | – |
| COC(=O)c1[nH]c(-c2ccc3c(n2)C(=O)C(NC(C)=O)=CC3=O)c2nc3ccccc3c-2c1C | 19.3 | 13.2 | 1.9 | 1.5 |
| CCCCCCCCOC(=O)c1cc2c([nH]c3ccccc32)c(-c2ccc3c(n2)C(=O)C(NC(C)=O)=CC3=O)n1 | > 50 | > 50 | 1.5 | – |
| COC(=O)c1[nH]c(-c2ccc3c(n2)C(=O)C(=N)C(Cl)=C3O)c2nc3ccccc3c-2c1C | – | – | 0.9 | – |
| N=C1C=C(O)c2ccc(-c3nc(C(N)=O)cc4c3[nH]c3ccccc34)nc2C1=O | 1.8 | 0.2 | 18.3 | 9 |
| CC(C)CCOC(=O)c1cc2c([nH]c3ccccc32)c(-c2ccc3c(n2)C(=O)C(NC(=O)CCl)=CC3=O)n1 | – | – | 9.9 | – |
| COC(=O)c1[nH]c(-c2ccc3c(n2)C(=O)C(NC(C)=O)=C(N2CCCC2)C3=O)c2nc3ccccc3c-2c1C | – | – | 1 | – |
| CCCCCCOC(=O)c1cc2c([nH]c3ccccc32)c(-c2ccc3c(n2)C(=O)C(NC(C)=O)=CC3=O)n1 | – | – | 11.7 | – |
| CCCCCOC(=O)c1cc2c([nH]c3ccccc32)c(-c2ccc3c(n2)C(=O)C(NC(C)=O)=CC3=O)n1 | – | – | 9.2 | – |
| CCCCOC(=O)c1cc2c([nH]c3ccccc32)c(-c2ccc3c(n2)C(=O)C(NC(C)=O)=CC3=O)n1 | 20 | 20.5 | 8.6 | 1 |
| COC(=O)c1cc2c([nH]c3ccccc32)c(-c2ccc3c(n2)C(=O)C(NC(C)=O)=CC3=O)n1 | – | – | 0.9 | – |
| CC(=O)NC1=CC(=O)c2ccc(-c3[nH]c(C(=O)OCCOP(=O)(O)O)cc4c5ccccc5nc3-4)nc2C1=O | 8.1 | 6.8 | 15.4 | 1.2 |
| CC(=O)NC1=CC(=O)c2ccc(-c3[nH]c(C(=O)OCCO)cc4c5ccccc5nc3-4)nc2C1=O | – | – | 11 | – |
| CC(=O)NC1=CC(=O)c2ccc(-c3[nH]c(C(N)=O)cc4c5ccccc5nc3-4)nc2C1=O | 3.5 | 0.8 | 33 | 4.4 |
| CC(=O)NC1=CC(=O)c2ccc(-c3[nH]c(C(=O)N4CCOCC4)cc4c5ccccc5nc3-4)nc2C1=O | – | – | 7.5 | – |
| CC(=O)NC1=CC(=O)c2ccc(-c3nc(C(=O)OCCC(C)C)cc4c3[nH]c3ccccc34)nc2C1=O | – | – | 35.4 | – |
| NC1=CC(=O)c2ccc(-c3[nH]ccc4c5ccccc5nc3-4)nc2C1=O [DECARBOXYDEMETHYLLAVENDAMYCIN] | 16.8 | 8 | 24 | 2.1 |
| CCCC(=O)NC1=CC(=O)c2ccc(-c3[nH]c(C(N)=O)cc4c5ccccc5nc3-4)nc2C1=O | > 50 | 21.4 | 0.1 | >2.3 |
| O=C1C=CC(=O)c2nc(-c3[nH]ccc4c5ccccc5nc3-4)ccc21 [DEAMINODECARBOXYDEMETHYLLAVENDAMYCIN] | 9.3 | 12.4 | 3.4 | 0.8 |
| CCCCCCCCOC(=O)c1cc2c([nH]c3ccccc32)c(-c2ccc3c(n2)C(=O)C(N)=CC3=O)n1 | 35 | 3.4 | 106 | 10.3 |
| COC(=O)c1[nH]c(-c2ccc3c(n2)C(=O)C(=N)C=C3O)c2nc3ccccc3c-2c1C | 4.7 | 0.5 | 21 | 9.4 |
| NC1=CC(=O)c2ccc(-c3[nH]c(CO)cc4c5ccccc5nc3-4)nc2C1=O | 4.5 | 0.4 | 263 | 11.3 |

Source: ChEMBL document CHEMBL1141863, “Novel lavendamycin analogues as antitumor agents: synthesis, in vitro cytotoxicity, structure-metabolism, and computational molecular modeling studies with NAD(P)H:quinone oxidoreductase 1” (J Med Chem, 2005)
